Compound activity deposited in PubChem BioAssay by Sanford-Burnham Center for Chemical Genomics.
Rows were chosen to be rich in hits. Some 0.77% of all compounds tested hit in one or more screens of this group.
bIAP inhibitor – intestinal alkaline phosphatase (bovine) inhibition | 190,000 tested, under 10 active | purified bovine IAP, CDP-star luminescence, 30 min | AID 1019 | inhibition, % at 20 µM;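 active = over 50% inhibition of intestinal alkaline phosphatase at 20 µM in the single-dose screen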
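System: purified bovine intestinal alkaline phosphatase (IAP) enzyme; Input: IAP diluted 1/65,000,000 in the well; Measured by: CDP-star luminescence signal; Compound dosing: 20 µM single dose; Incubation: 30 min reaction at room temperature.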
mIAP block – mouse IAP inhibition | purified mouse IAP, CDP-Star luminescence, 30 min | inhibition, % at 10 µM | 330,000 compounds, 0.2% hits | AID 2806;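 active = inhibition of at least 40% at 10 µM in the primary screen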;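 also: plate controls were DMSO with enzyme for no effect and no enzyme wells for full effect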
bIAP activator – increases bovine intestinal alkaline phosphatase activity. purified bovine IAP, CDP-star luminescence, 30 min; active compounds read high; fold of DMSO-control signal, blank-subtracted. activation factor at 20 µM. 200,000 compounds, 0.17% hits. AID 1016;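 active = activation factor of 2 or more at 20 µM, a signal rise over negative controls twice the positive control's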
hIAP block – blocks human intestinal alkaline phosphatase | P09923 | inhibition, % at 10 µM | 330,000 compounds, 0.12% hits | purified IAP, CDP-Star luminescence, 30 min;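 active = inhibition reaching a set limit with compound at 10 µM in the primary screen, cut at about 35% in these data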;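 also: plate controls were DMSO wells with enzyme for no effect and no-enzyme buffer wells for full effect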
Target sequence (P09923 whole entry, looked up): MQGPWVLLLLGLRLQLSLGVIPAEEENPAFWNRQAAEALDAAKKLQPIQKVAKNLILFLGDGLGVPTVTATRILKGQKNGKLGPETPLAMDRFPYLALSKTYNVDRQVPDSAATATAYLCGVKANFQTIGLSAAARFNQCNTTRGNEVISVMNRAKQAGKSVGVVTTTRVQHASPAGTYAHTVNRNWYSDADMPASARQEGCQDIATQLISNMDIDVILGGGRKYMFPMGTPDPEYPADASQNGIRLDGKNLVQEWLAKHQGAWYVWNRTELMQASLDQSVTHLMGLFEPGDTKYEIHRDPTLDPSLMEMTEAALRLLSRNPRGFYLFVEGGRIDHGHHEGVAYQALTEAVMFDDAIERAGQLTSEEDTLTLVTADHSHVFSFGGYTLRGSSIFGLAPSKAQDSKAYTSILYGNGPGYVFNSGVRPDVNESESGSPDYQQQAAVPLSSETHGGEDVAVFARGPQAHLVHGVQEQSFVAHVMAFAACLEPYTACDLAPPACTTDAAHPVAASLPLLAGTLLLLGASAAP
hIAP act – human IAP activation | P09923 | purified human IAP, CDP-Star luminescence, 30 min; active compounds read high; 1 = vehicle-only enzyme, 0 = enzyme-free background | activation factor at 10 µM | 330,000 compounds, 0.16% hits;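 active = activation factor of the enzyme at least 2-fold when tested at 20 µM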
mIAP act – mouse IAP activation; 330,000 compounds, 0.24% hits; AID 2805; muIAP, CDP-Star luminescence, 30 min; active compounds read high; 1 = vehicle-only enzyme signal, 0 = enzyme-free wells; activation factor at 10 µM;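 active = activation factor of at least 2 at 20 µM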
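System: mouse IAP enzyme. Reagent: CDP-Star chemiluminescent phosphatase substrate. Benchmarks: DMSO wells, no-enzyme wells. Times: 30 min enzyme-substrate-compound incubation at room temperature. Detection: luminescence from enzymatic CDP-Star hydrolysis. Doses: test compounds delivered from DMSO solution.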
* hit, by the source's call; i = inactive; . = no result shown.

SMILES	bIAP inhibitor	mIAP block	bIAP activator	hIAP block	hIAP act	mIAP act
Cn1c(CNC(=O)CNC(=O)c2cccc(F)c2)cc(=O)n(C)c1=O	.	-2.9	.	2.9	0.971	1.03
Cc1ccnc(Nc2nc(-c3ccc(O)c(O)c3)cs2)c1	.	34.1	.	-3.5	1.03	0.659
COc1ccc(S(=O)(=O)Nc2ncccn2)cc1	.	6.8	.	10.1	0.899	0.932
S=c1[nH]nc(-c2ccccc2)n1/N=C/C=C/c1ccco1	6.3	52.9*	0.9	-6.8	1.07	0.471
Cc1cc(Br)ccc1SCC(=O)OCC(=O)Nc1ccc2[nH]c(=O)[nH]c2c1	.	5.6	.	-4.2	1.04	0.944
O=C1SC(SCc2ccccc2)=N/C1=C\c1ccco1	20.8	24.9	0.8	8.2	0.918	0.751
COc1ccc(C2Nc3ccc4ccccc4c3-c3c2c(=O)oc2ccccc32)cc1 (stereo not drawn)	-248.1	-8.0	3.5*	-14.2	1.14	1.08
CCOc1ccccc1NC(=S)N1C2CCC1CC(NC(=O)NC13CC4CC(CC(C4)C1)C3)C2 (stereo not drawn)	-55.0	-112.3	1.6	2.7	0.973	2.12*
O=C(C[C@@H]1C/C=C\C[C@H](Cc2ccc(F)cc2)C(=O)OCCNC1=O)N[C@H](CO)Cc1ccccc1	.	-14.1	.	12.6	0.874	1.14
COc1ccc(CCNC(=O)c2cc(-c3ccccc3O)n[nH]2)cc1OC	-104.0	-91.3	2*	5.6	0.944	1.91
CCOc1cc(C#N)ccc1OCC(=O)N1CCN(C(=O)c2cccs2)CC1	.	2.6	.	9.5	0.905	0.974
CC(C)NC[C@@H](O)c1ccc(O)c(O)c1	10.8	43.0*	0.9	-5.4	1.05	0.57
O=C1/C(=C/c2ccc(O)c(O)c2)SC(=S)N1Nc1ccccc1	.	.	0.5	.	.	.
Cc1cc(/C=N/n2cnnc2)c(C)n1-c1ccc(Cl)cc1	10.2	0.2	0.9	-1.0	1.01	0.998
CC1CCCCN1C(=O)CSc1nnc(Cc2ccccc2)n1C (stereo not drawn)	-108.3	-1.6	2.1*	11.8	0.882	1.02
Cc1ccc(NC(=O)Nc2ccccc2F)cc1S(=O)(=O)N1CCOCC1	.	-158.2	.	-14.7	1.15	2.58*
Cc1ccc(S(=O)(=O)N2[C@@H](c3cccc(Cl)c3)C(C(=O)O)=CC[C@H]2c2cccc(Cl)c2)cc1	.	42.0*	.	8.9	0.911	0.58
COc1ccccc1[C@H]1C(c2ccc(F)cc2)=NN(c2ccccc2)[C@@H]1CO	.	-55.7	.	.	.	1.56
CCCN(CC(=O)Nc1ccccc1C)C(=O)c1ccc(OCc2c(C)noc2C)cc1	.	1.4	.	-8.0	1.08	0.986
COc1ccc(N(CC(=O)Nc2ccc(Cc3ccncc3)cc2)S(=O)(=O)c2ccccc2)cc1	.	-135.4	.	-22.2	1.22	2.35*
O=C(NCCSCc1ccco1)Nc1cc(Cl)cc(Cl)c1	.	-135.6	.	-15.3	1.15	2.36*
CCc1cc(Cn2nc(-c3ccccc3)cc2C(=O)NCc2cccs2)on1	.	-257.9	.	-4.7	1.05	3.58*
N#C/C(=C\C=C\c1ccccc1)c1nc(-c2ccc(Cl)cc2)cs1	.	13.5	.	16.6	0.834	0.865
COc1ccc(NC(=O)C2CCC(CNc3c(N4CCC(C)CC4)c(=O)c3=O)CC2)cc1OC (stereo not drawn)	-205.8	0.1	3.1*	18.3	0.817	0.999
OC[C@@H]1[C@@H](c2ccc(F)cc2)C(c2cccc(Cl)c2)=NN1c1ccccc1	.	-113.0	.	.	.	2.13*
Cc1ccc(CCN2CCN=C2Nc2ccccc2)cc1	.	9.5	.	11.3	0.887	0.905
CC(=O)Nc1ccc(NC(=O)CSc2ccc3nnc(-c4ccccn4)n3n2)cc1	.	6.7	.	4.2	0.958	0.933
Cc1ccc(NC(=O)CN2C(=O)C3C4C=CC(C4)C3C2=O)cc1S(=O)(=O)N(C)C (stereo not drawn)	-8.7	-9.7	1.1	-9.6	1.1	1.1
Cc1cccc(NC(=O)c2cc3cc([N+](=O)[O-])ccc3s2)n1	-7.4	-1.6	1.1	7.1	0.929	1.02
